Results: ChEMBL document CHEMBL2086281, “Design, synthesis and 3D-QSAR analysis of novel 2-hydrazinyl-4-morpholinothieno[3,2-d]pyrimidine derivatives as potential antitumor agents” (Eur J Med Chem, 2012)
pIC50: −log10 of the molar value.

Assays:
NCI-H460 [1] = assay: Cytotoxicity against human H460 cells assessed as growth inhibition after 72 hrs by MTT assay; type: functional, cell-based; settings: NCI-H460, 72 h; for pIC50: read-out: IC50; for IC50: read-out: pIC50 (converted)
Method in brief: (§1)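 Cells grown in MEM with 10% FBS. About 4×10^3 cells/well were pre-incubated for 24 h at 37 °C in 5% CO₂, then exposed to compound at the indicated final concentrations for 72 h. MTT was added to 5 µg/mL final for 4 h at 37 °C. IC50 is the mean of three determinations.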

HT-29 [2] = assay: Cytotoxicity against human HT-29 cells assessed as growth inhibition after 72 hrs by MTT assay; type: functional, cell-based; settings: HT-29, 72 h
Method in brief: as §1, with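 “°C. Formazan was dissolved in DMSO and read at 492 nm, with 630 nm as reference.” for “°C.”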

MDA-MB-231 [3] = assay: Cytotoxicity against human MDA-MB-231 cells assessed as growth inhibition after 72 hrs by MTT assay; type: functional, cell-based; settings: MDA-MB-231, 72 h
Method in brief: as §1, with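 “°C. Formazan was dissolved in DMSO and read at 492 nm, with 630 nm as reference.” for “°C.”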

NCI-H1975 = assay: Cytotoxicity against human NCI-H1975 cells assessed as growth inhibition after 72 hrs by MTT assay; type: functional, cell-based; settings: NCI-H1975, 72 h
Method in brief: as §1, with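 “°C. Formazan was dissolved in DMSO and read at 492 nm, with 630 nm as reference.” for “°C.”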

[4] = Cytotoxicity against human U87MG cells assessed as growth inhibition after 72 hrs by MTT assay; type: functional, cell-based, U-87MG ATCC; settings: U-87 MG
Method in brief: as §1, with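 “°C. Formazan was dissolved in DMSO and read at 492 nm, with 630 nm as reference.” for “°C.”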

HepG2 = assay: Cytotoxicity against human HepG2 cells assessed as growth inhibition after 72 hrs by MTT assay; type: functional, cell-based; settings: HepG2, 72 h
Method in brief: as §1, with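 “°C. Formazan was dissolved in DMSO and read at 492 nm, with 630 nm as reference.” for “°C.”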

A549 = assay: Cytotoxicity against human A549 cells assessed as growth inhibition after 72 hrs by MTT assay; type: functional, cell-based; settings: A549, 72 h
Method in brief: as §1, with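 “°C. Formazan was dissolved in DMSO and read at 492 nm, with 630 nm as reference.” for “°C.”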

MDA-MB-231 [5] = assay: Ratio of GDC-0941 IC50 to compound IC50 for human MDA-MB-231 cells assessed as growth inhibition after 72 hrs by MTT assay; type: functional
SGC-7901 = assay: Cytotoxicity against human SGC7901 cells assessed as growth inhibition after 72 hrs by MTT assay; type: functional, cell-based; settings: SGC-7901, 72 h
Method in brief: as §1, with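 “°C. Formazan was dissolved in DMSO and read at 492 nm, with 630 nm as reference.” for “°C.”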

HT-29 [6] = assay: Ratio of GDC-0941 IC50 to compound IC50 for human HT-29 cells assessed as growth inhibition after 72 hrs by MTT assay; type: functional
NCI-H226 = assay: Cytotoxicity against human NCI-H226 cells assessed as growth inhibition after 72 hrs by MTT assay; type: functional, cell-based; settings: NCI-H226, 72 h
Method in brief: as §1, with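 “°C. Formazan was dissolved in DMSO and read at 492 nm, with 630 nm as reference.” for “°C.”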

NCI-H460 [7] = assay: Ratio of GDC-0941 IC50 to compound IC50 for human H460 cells assessed as growth inhibition after 72 hrs by MTT assay; type: functional

SMILES	pIC50 (NCI-H460 [1])	IC50 (NCI-H460 [1])	pIC50 (HT-29 [2])	pIC50 (MDA-MB-231 [3])	pIC50 (NCI-H1975)	pIC50 [4]	pIC50 (HepG2)	pIC50 (A549)	Ratio IC50 (MDA-MB-231 [5])	pIC50 (SGC-7901)	Ratio IC50 (HT-29 [6])	pIC50 (NCI-H226)	Ratio IC50 (NCI-H460 [7])
Clc1cccc(Cn2c(/C=N/Nc3nc(N4CCOCC4)c4sccc4n3)nc3ccccc32)c1Cl	4.43	37.2 µM	5.19	< 4.00	–	–	–	–	–	–	–	–	–
C(=N\Nc1nc(N2CCOCC2)c2sccc2n1)/c1cn(Cc2ccccc2)c2ccccc12	5.85	1.41 µM	5.33	4.91	4.37	< 4.00	–	–	–	–	–	–	–
CC(C)(O)c1cc2nc(N/N=C/c3cn(Cc4cccc(Cl)c4)c4ccccc34)nc(N3CCOCC3)c2s1	6.08	0.832 µM	6.06	5.49	4.62	5.05	–	–	–	–	–	–	–
CC(C)(O)c1cc2nc(N/N=C/c3cn(Cc4ccc(F)cc4)c4ccccc34)nc(N3CCOCC3)c2s1	5.96	1.1 µM	6.00	5.82	–	–	–	–	–	–	–	–	–
Cc1ccc(Cn2cc(/C=N/Nc3nc(N4CCOCC4)c4sccc4n3)c3ccccc32)cc1	6.08	0.832 µM	5.48	5.01	4.48	5.30	–	–	–	–	–	–	–
Fc1ccc(Cn2cc(/C=N/Nc3nc(N4CCOCC4)c4sccc4n3)c3ccccc32)cc1	6.39	0.407 µM	5.75	4.91	< 4.00	5.05	–	–	–	–	–	–	–
Clc1cccc(Cn2c(/C=N/Nc3nc(N4CCOCC4)c4sccc4n3)nc3ccccc32)c1	5.34	4.57 µM	6.00	4.42	–	–	–	–	–	–	–	–	–
C=CCc1cccc(/C=N/NC(=O)CN2CCN(Cc3ccccc3)CC2)c1O [PAC-1]	5.45	–	6.01	5.21	–	–	–	–	–	–	–	–	–
Fc1cccc(Cn2cc(/C=N/Nc3nc(N4CCOCC4)c4sccc4n3)c3ccccc32)c1	6.64	0.224 µM	6.41	5.95	4.72	4.90	5.96	5.06	66.5	6.10	1.7	6.04	3.8
N#Cc1cccc(Cn2cc(/C=N/Nc3nc(N4CCOCC4)c4sccc4n3)c3ccccc32)c1	6.47	0.347 µM	5.31	5.70	–	5.01	–	–	–	–	–	–	–
Clc1ccc(Cn2cc(/C=N/Nc3nc(N4CCOCC4)c4sccc4n3)c3ccccc32)c(Cl)c1	5.24	5.75 µM	4.33	< 4.00	–	–	–	–	–	–	–	–	–
Clc1ccc(Cn2c(/C=N/Nc3nc(N4CCOCC4)c4sccc4n3)nc3ccccc32)cc1	5.59	2.63 µM	6.11	4.86	–	4.87	–	–	–	–	–	–	–
CC(C)(O)c1cc2nc(N/N=C/c3cn(Cc4ccccc4F)c4ccccc34)nc(N3CCOCC3)c2s1	5.96	1.1 µM	5.98	5.78	4.81	5.41	–	–	–	–	–	–	–
CS(=O)(=O)N1CCN(Cc2cc3nc(-c4cccc5[nH]ncc45)nc(N4CCOCC4)c3s2)CC1 [PICTILISIB]	–	–	6.18	4.13	6.57	5.11	6.00	5.16	–	5.74	–	5.54	–
Clc1ccccc1Cn1cc(/C=N/Nc2nc(N3CCOCC3)c3sccc3n2)c2ccccc21	5.40	3.98 µM	< 4.00	< 4.00	–	–	–	–	–	–	–	–	–
Clc1cccc(Cl)c1Cn1cc(/C=N/Nc2nc(N3CCOCC3)c3sccc3n2)c2ccccc21	4.98	10.5 µM	4.45	4.69	–	–	–	–	–	–	–	–	–
CC(C)(O)c1cc2nc(N/N=C/c3cn(Cc4ccc(C#N)cc4)c4ccccc34)nc(N3CCOCC3)c2s1	5.34	4.57 µM	5.60	5.20	–	–	–	–	–	–	–	–	–
CC(C)(O)c1cc2nc(N/N=C/c3cn(Cc4cccc(Cl)c4Cl)c4ccccc34)nc(N3CCOCC3)c2s1	5.14	7.24 µM	5.43	< 4.00	–	–	–	–	–	–	–	–	–

SMILES	pIC50 (NCI-H460 [1])	IC50 (NCI-H460 [1])	pIC50 (HT-29 [2])	pIC50 (MDA-MB-231 [3])	pIC50 (NCI-H1975)	pIC50 [4]	pIC50 (HepG2)	pIC50 (A549)	Ratio IC50 (MDA-MB-231 [5])	pIC50 (SGC-7901)	Ratio IC50 (HT-29 [6])	pIC50 (NCI-H226)	Ratio IC50 (NCI-H460 [7])
N#Cc1ccc(Cn2cc(/C=N/Nc3nc(N4CCOCC4)c4sccc4n3)c3ccccc32)cc1	5.79	1.62 µM	4.59	< 4.00	–	–	–	–	–	–	–	–	–
CC(C)(O)c1cc2nc(NN)nc(N3CCOCC3)c2s1	4.53	–	4.25	< 4.00	–	–	–	–	–	–	–	–	–
Fc1ccccc1Cn1cc(/C=N/Nc2nc(N3CCOCC3)c3sccc3n2)c2ccccc21	6.07	0.871 µM	5.48	5.03	< 4.00	4.65	–	–	–	–	–	–	–
CC(C)(O)c1cc2nc(N/N=C/c3cn(Cc4c(Cl)cccc4Cl)c4ccccc34)nc(N3CCOCC3)c2s1	5.39	4.07 µM	5.47	4.21	–	–	–	–	–	–	–	–	–
CC(C)(O)c1cc2nc(N/N=C/c3cn(Cc4cccc(C#N)c4)c4ccccc34)nc(N3CCOCC3)c2s1	6.44	0.363 µM	5.86	5.25	–	5.18	–	–	–	–	–	–	–
FC(F)(F)c1cccc(Cn2cc(/C=N/Nc3nc(N4CCOCC4)c4sccc4n3)c3ccccc32)c1	6.28	0.525 µM	5.77	4.08	5.55	5.32	–	–	–	–	–	–	–
Clc1cccc(Cn2cc(/C=N/Nc3nc(N4CCOCC4)c4sccc4n3)c3ccccc32)c1	6.27	0.537 µM	5.53	5.01	< 4.00	5.22	–	–	–	–	–	–	–
Clc1ccc(Cn2cc(/C=N/Nc3nc(N4CCOCC4)c4sccc4n3)c3ccccc32)cc1	6.44	0.355 µM	5.24	5.57	–	4.81	–	–	–	–	–	–	–
CC(C)(O)c1cc2nc(N/N=C/c3cn(Cc4ccc(Cl)cc4)c4ccccc34)nc(N3CCOCC3)c2s1	6.26	0.55 µM	6.06	5.29	4.47	5.13	–	–	–	–	–	–	–
Clc1ccc(Cn2cc(/C=N/Nc3nc(N4CCOCC4)c4sccc4n3)c3ccccc32)cc1Cl	6.13	0.741 µM	4.79	< 4.00	< 4.00	< 4.00	–	–	–	–	–	–	–
CC(C)(O)c1cc2nc(N/N=C/c3cn(Cc4cccc(F)c4)c4ccccc34)nc(N3CCOCC3)c2s1	6.38	0.427 µM	6.42	5.14	4.71	5.11	–	–	–	–	–	–	–
NNc1nc(N2CCOCC2)c2sccc2n1	4.37	–	4.63	4.20	–	–	–	–	–	–	–	–	–
Clc1ccccc1Cn1c(/C=N/Nc2nc(N3CCOCC3)c3sccc3n2)nc2ccccc21	4.10	79.4 µM	6.40	< 4.00	–	–	–	–	–	–	–	–	–
COc1cc(/C=N/Nc2nc(N3CCOCC3)nc(N3CCOCC3)n2)cc(OC)c1O	5.04	–	4.69	< 4.00	–	–	–	–	–	–	–	–	–
CC(C)(O)c1cc2nc(N/N=C/c3cn(Cc4ccc(Cl)cc4Cl)c4ccccc34)nc(N3CCOCC3)c2s1	5.05	8.91 µM	5.27	< 4.00	–	–	–	–	–	–	–	–	–
CC(C)(C)c1ccc(Cn2c(/C=N/Nc3nc(N4CCOCC4)c4sccc4n3)nc3ccccc32)cc1	5.44	3.63 µM	5.38	5.09	–	–	–	–	–	–	–	–	–
C(=N\Nc1nc(N2CCOCC2)c2sccc2n1)/c1nc2ccccc2n1Cc1ccccc1	4.59	25.7 µM	5.97	4.67	–	–	–	–	–	–	–	–	–
CC(C)(C)c1ccc(Cn2cc(/C=N/Nc3nc(N4CCOCC4)c4sccc4n3)c3ccccc32)cc1	6.42	0.38 µM	5.77	5.84	5.10	4.95	–	–	–	–	–	–	–
